This is an account of results in ChEMBL document CHEMBL1671840, “Design, Synthesis, and Preclinical Characterization of the Selective Androgen Receptor Modulator (SARM) RAD140” (ACS Med Chem Lett, 2011).

Series [1] can be described thus: Oral bioavailability in rat. It is filed as ADME, organism-based. As to conditions: in vivo.
Series [2] concerns Rattus norvegicus. Put plainly: Androgenic activity in young intact rat assessed as increase of prostate weight at 0.5 mg/kg, sc qd for 11 days. It is filed as functional, organism-based. Further details: dose 0.5 mg/kg. The settings on record: Prostate gland.
For series [3], the system named is Rattus norvegicus. The experiment in a line: Androgenic activity in young intact rat assessed as increase of levator ani bulbocavernosus muscle weight at 0.1 mg/kg, po qd for 11 days. It is filed as functional, organism-based. Further details: dose 0.1 mg/kg. As to conditions: Muscle tissue.
The target in the next series is T1, Androgen receptor (Homo sapiens, UniProt P10275).
T1 sequence (P10275 whole entry): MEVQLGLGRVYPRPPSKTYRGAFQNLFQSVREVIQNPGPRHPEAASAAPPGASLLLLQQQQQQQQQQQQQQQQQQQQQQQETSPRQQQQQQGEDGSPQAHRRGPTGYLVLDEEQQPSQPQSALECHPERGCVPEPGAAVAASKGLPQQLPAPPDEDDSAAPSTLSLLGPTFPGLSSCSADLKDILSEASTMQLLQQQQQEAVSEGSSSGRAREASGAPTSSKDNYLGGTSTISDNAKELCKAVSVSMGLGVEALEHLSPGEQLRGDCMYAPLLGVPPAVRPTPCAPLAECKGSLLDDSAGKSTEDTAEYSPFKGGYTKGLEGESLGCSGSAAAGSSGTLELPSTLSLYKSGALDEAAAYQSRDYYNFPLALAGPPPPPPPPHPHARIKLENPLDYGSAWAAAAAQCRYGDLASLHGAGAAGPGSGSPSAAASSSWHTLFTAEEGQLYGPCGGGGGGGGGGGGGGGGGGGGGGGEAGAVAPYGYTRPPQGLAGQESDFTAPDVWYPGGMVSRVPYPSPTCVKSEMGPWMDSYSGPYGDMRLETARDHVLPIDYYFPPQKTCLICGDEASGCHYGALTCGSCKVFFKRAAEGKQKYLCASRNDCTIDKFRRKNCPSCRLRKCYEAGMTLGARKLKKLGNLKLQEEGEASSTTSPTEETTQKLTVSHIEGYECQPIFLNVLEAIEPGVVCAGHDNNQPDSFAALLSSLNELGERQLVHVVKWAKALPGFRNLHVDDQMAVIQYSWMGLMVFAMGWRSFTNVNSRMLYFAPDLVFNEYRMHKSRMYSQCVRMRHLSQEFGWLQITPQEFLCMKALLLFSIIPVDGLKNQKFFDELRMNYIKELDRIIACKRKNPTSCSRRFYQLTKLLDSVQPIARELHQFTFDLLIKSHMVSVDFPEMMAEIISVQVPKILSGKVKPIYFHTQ
The experiment in a line: Displacement of fluorescent-tagged R1881 from androgen receptor after 4 hrs by fluorometric assay.

The target of another series is T2, Progesterone receptor (Homo sapiens, UniProt P06401).
T2 sequence (P06401 whole entry): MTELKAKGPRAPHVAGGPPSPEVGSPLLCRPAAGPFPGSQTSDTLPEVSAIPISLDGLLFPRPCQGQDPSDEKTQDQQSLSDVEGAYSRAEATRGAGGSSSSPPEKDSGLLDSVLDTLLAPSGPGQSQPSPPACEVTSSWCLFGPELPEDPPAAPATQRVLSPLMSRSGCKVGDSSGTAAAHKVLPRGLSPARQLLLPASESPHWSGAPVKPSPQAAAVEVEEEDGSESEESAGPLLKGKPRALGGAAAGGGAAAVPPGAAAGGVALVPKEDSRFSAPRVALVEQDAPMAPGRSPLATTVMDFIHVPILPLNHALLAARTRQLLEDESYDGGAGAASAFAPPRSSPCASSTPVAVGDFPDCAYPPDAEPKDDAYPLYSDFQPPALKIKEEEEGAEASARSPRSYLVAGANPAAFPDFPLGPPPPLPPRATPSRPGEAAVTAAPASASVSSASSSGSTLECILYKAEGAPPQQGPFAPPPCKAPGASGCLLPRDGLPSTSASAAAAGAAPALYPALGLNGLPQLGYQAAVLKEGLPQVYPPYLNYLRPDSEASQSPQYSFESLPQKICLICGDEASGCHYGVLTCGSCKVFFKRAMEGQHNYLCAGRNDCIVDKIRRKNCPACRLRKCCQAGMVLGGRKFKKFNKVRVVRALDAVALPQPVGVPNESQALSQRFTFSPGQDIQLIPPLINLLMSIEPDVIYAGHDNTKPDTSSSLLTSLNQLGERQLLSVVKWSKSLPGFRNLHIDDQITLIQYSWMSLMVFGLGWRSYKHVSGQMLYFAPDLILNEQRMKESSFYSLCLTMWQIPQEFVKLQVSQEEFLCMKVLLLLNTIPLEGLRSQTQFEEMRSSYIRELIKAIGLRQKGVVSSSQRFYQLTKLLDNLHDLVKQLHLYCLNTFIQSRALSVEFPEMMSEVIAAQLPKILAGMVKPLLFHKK
Put plainly: Binding affinity to progesterone receptor.

The test system of series [4] is Cynomolgus monkey. Put plainly: Androgenic activity in cynomolgus monkey assessed as increase of body weight at 0.1 mg/kg, po qd for 28 days. It is filed as functional, Macaca fascicularis. The method in brief:
(§1)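 Monkeys in groups of 3, grouped from day -21 and weighed at each time point. Oral dosing at 0.01, 0.1 or 1 mg/kg for 28 days, then 21 days off-dose. Each animal's weight change over the pre-dose weeks served as baseline; baseline-subtracted change from day -1 to day 29 was tested statistically.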

Series [5] relates to Rattus norvegicus. Put plainly: Androgenic activity in young intact rat assessed as increase of levator ani bulbocavernosus muscle weight at 0.3 mg/kg, po qd for 11 days. It is filed as functional, organism-based. More on the design: dose 0.3 mg/kg. As to conditions: Muscle tissue.
The subject of series [6] is Cynomolgus monkey. Put plainly: Androgenic activity in cynomolgus monkey assessed as effect on fat mass at up to 1 mg/kg, po qd for 28 days measured after 24 hrs of last post dose. More on the design: dose 1 mg/kg. As to conditions: Macaca fascicularis. It is filed as functional, organism-based. The method in brief:
(§2)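 Monkeys, 3 per group, dosed orally at 0.01, 0.1 or 1 mg/kg for 28 days. DEXA scans on day -2 and day 29 gave fat and lean tissue mass. Mean change per group, with SD.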

The subject of series [7] is Rattus norvegicus. Put plainly: Androgenic activity in castrated immature rat assessed as increase of levator ani bulbocavernosus muscle weight at 0.03 mg/kg, po qd for 11 days. It is filed as functional, organism-based. More on the design: dose 0.03 mg/kg. As to conditions: Muscle tissue.
The test system of series [8] is Cynomolgus monkey. Put plainly: Androgenic activity in cynomolgus monkey assessed as effect on lean tissue weight at up to 1 mg/kg, po qd for 28 days measured after 24 hrs of last post dose. It is filed as functional, organism-based. The settings on record: Macaca fascicularis. Further details: dose 1 mg/kg. The method in brief:
as §2

Series [9] deals with Rattus norvegicus. The experiment in a line: Androgenic activity in young intact rat assessed as increase of prostate weight at 30 mg/kg, po qd for 11 days. It is filed as functional, organism-based. Further details: dose 30 mg/kg. As to conditions: Prostate gland.
The nature of series [10]: Oral bioavailability in monkey. It is filed as ADME, organism-based, Macaca mulatta. As to conditions: rhesus monkey, in vivo.
Series [11] has as its system Cynomolgus monkey. The experiment in a line: Androgenic activity in cynomolgus monkey assessed as increase of body weight at 1 mg/kg, po qd for 28 days. Further details: dose 1 mg/kg. It is filed as functional, organism-based. The settings on record: Macaca fascicularis. The method in brief: as §1
Series [12] concerns Rattus norvegicus. Put plainly: Androgenic activity in castrated immature rat assessed as increase of levator ani bulbocavernosus muscle weight at 0.3 mg/kg, po qd for 11 days. It is filed as functional, organism-based. Further details: dose 0.3 mg/kg. As to conditions: Muscle tissue.
In series [13] the test system is Rattus norvegicus. Put plainly: Androgenic activity in young intact rat assessed as increase of levator ani bulbocavernosus muscle weight at 0.5 mg/kg, sc qd for 11 days. It is filed as functional, organism-based. Further details: dose 0.5 mg/kg. The settings on record: Muscle tissue.
The nature of series [14]: Half life in human microsomes. It is filed as ADME, Microsome.
Series [15] can be described thus: Half life in monkey microsomes. As to conditions: rhesus monkey. It is filed as ADME, Macaca mulatta, Microsome.
Series [16] can be described thus: Half life in rat microsomes. It is filed as ADME, Microsome.

pIC50, pKi: −log10 of the molar value. The source made the active and inactive calls. The calls are words filed in the database; no cut-off is given here.

`Cc1c(N[C@@H](c2nnc(-c3ccccc3)o2)[C@H](C)O)ccc(C#N)c1Cl`: the bioavailability in series [1] is below 5%.

Regarding `Cc1c(N[C@@H](c2nnc(-c3ccc(C#N)cc3)o2)[C@H](C)O)ccc(C#N)c1Cl` [RAD-140], the outcome in the series with Rattus norvegicus [2], in the series on Rattus norvegicus [3], in the series on Rattus norvegicus [5], with Rattus norvegicus [7], in the series with Cynomolgus monkey [11] and in the series with Rattus norvegicus [12] was Active. Moreover, the result in the series with Rattus norvegicus [13] was Active. This molecule gave a pKi on Androgen receptor of 8.15. The molecule further gave a negative-log IC50 (pIC50) on Progesterone receptor of 6.12. For the same molecule, the Activity in the series with Cynomolgus monkey [4] is on record as 10%. Also, the result in the series with Cynomolgus monkey [6], in the series on Cynomolgus monkey [8] and in the series with Rattus norvegicus [9] was inactive. Besides, the bioavailability in [1] stood at 27%; in [10] it was 65%. Moreover, the half-life in series [14], in series [15] and in [16] was above 2 h in each case.
